Measured values from ChEMBL document CHEMBL4342493, “Design and Optimization of 3'-(Imidazo[1,2-a]pyrazin-3-yl)-[1,1'-biphenyl]-3-carboxamides as Selective DDR1 Inhibitors” (ACS Med Chem Lett, 2020).

Assays:
[1] = molecular target: Epithelial discoidin domain-containing receptor 1 (Homo sapiens, UniProt Q08345); experiment: Inhibition of recombinant human GST-tagged DDR1 catalytic domain (440 to 876 residues) expressed in baculovirus expression system using Fluorescein-poly GAT as substrate incubated for 1 hr in presence of ATP by LanthaScreen Eu kinase assay
Bcr/Abl fusion protein = Bcr/Abl fusion protein (Homo sapiens, UniProt P00519); experiment: Inhibition of human recombinant full length His-tagged Bcr-Abl expressed in baculovirus expression system using tyrosine-2 peptide as substrate after 1 hr in presence of […] ATP by FRET based Z'-LYTE assay
Summary of the method: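 FRET-based Z′-Lyte kinase assay for Bcr-Abl; IC50 values are means of three independent experiments, variations <20%.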

[2] = molecular target: T1, Discoidin domain-containing receptor 2 (Homo sapiens, UniProt Q16832); experiment: Inhibition of recombinant human GST-tagged DDR2 cytoplasmic domain (427 to 855 residues) expressed in baculovirus expression system using Fluorescein-poly GAT as substrate incubated for 1 hr in presence of ATP by LanthaScreen Eu kinase assay
T1 sequence (Q16832 whole entry): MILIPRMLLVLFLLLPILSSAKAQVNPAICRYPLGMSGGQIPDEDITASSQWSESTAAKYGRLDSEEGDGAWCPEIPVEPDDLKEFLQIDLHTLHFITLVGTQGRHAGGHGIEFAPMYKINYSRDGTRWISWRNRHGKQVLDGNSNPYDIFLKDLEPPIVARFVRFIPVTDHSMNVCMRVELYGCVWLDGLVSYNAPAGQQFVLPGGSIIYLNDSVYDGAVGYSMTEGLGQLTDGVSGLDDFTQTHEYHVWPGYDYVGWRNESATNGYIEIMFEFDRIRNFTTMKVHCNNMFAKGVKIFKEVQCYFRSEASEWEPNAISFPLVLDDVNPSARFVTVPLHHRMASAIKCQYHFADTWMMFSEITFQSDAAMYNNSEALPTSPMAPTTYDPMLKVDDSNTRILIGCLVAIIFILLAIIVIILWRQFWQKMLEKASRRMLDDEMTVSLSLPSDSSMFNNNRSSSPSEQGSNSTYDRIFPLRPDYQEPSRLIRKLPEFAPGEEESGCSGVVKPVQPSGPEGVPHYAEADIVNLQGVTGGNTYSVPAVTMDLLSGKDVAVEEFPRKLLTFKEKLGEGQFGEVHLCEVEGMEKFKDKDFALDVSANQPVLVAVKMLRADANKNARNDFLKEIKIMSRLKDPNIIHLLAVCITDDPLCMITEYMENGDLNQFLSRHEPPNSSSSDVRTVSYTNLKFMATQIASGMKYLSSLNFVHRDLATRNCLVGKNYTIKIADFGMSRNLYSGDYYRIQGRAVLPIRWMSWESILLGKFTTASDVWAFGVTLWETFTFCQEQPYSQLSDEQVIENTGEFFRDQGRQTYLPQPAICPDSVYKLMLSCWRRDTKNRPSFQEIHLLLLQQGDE
Summary of the method: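 LanthaScreen Eu kinase assay for DDR2; IC50 values are means of three independent experiments, variations <20%.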

[3] = molecular target: Mast/stem cell growth factor receptor Kit (Homo sapiens, UniProt P10721); experiment: Inhibition of human recombinant His-tagged c-Kit cytoplasmic domain (544 to 976 residues) expressed in baculovirus expression system using Ser/Thr 6 peptide as substrate after 1 hr in presence of 300 uM ATP by FRET based Z'-LYTE assay
Mast/stem cell growth factor receptor Kit, sequence (P10721 whole entry, the tested form may be a part): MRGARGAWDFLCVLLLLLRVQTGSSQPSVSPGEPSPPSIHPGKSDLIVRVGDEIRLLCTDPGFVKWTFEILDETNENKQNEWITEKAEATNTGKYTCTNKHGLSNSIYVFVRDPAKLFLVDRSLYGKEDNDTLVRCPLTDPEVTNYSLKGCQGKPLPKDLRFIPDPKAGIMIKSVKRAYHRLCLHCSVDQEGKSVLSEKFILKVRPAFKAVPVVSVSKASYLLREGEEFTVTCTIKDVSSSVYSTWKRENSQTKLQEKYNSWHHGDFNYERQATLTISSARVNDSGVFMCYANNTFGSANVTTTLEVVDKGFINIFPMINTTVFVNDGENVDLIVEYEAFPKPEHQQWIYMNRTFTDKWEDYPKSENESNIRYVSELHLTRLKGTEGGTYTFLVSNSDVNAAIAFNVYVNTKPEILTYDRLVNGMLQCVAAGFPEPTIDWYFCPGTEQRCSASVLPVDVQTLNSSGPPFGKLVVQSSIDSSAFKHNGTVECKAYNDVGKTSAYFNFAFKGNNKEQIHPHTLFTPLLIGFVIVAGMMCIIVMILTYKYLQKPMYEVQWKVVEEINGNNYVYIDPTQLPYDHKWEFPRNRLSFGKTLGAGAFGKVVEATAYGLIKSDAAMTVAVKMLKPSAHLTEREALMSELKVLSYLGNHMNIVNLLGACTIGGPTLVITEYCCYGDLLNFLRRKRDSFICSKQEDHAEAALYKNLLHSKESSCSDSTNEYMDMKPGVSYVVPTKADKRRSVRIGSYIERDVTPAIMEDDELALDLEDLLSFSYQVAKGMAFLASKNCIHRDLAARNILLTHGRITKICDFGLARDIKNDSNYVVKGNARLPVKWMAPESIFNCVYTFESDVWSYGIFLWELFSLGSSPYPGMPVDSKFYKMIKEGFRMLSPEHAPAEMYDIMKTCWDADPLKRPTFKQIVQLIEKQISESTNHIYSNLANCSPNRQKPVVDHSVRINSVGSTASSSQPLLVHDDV

Epithelial discoidin domain-containing receptor 1, sequence (Q08345 whole entry, the tested form may be a part): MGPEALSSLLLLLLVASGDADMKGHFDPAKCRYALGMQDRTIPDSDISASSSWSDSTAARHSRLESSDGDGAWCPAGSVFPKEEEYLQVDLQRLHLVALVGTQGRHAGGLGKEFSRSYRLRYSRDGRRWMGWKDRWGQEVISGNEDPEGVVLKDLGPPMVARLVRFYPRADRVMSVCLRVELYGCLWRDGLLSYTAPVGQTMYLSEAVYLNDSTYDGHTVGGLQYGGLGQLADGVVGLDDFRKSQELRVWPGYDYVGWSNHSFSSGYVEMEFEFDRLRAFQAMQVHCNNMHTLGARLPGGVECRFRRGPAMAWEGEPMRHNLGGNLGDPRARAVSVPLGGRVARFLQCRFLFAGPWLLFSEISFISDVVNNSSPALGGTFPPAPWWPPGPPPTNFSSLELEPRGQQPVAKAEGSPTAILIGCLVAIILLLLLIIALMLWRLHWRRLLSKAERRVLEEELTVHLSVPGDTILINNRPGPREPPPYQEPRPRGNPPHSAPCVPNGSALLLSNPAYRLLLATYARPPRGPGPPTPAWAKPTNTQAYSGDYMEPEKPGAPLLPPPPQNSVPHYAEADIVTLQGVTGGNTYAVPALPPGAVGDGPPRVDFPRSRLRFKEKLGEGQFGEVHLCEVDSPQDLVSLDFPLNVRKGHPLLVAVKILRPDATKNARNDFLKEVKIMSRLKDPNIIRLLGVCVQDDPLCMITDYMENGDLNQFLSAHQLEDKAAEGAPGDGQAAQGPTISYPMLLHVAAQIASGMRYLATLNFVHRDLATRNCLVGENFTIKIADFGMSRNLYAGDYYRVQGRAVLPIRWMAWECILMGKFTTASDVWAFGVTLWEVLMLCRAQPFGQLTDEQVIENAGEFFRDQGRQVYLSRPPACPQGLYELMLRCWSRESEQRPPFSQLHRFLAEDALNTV
Bcr/Abl fusion protein, sequence (P00519 whole entry, the tested form may be a part): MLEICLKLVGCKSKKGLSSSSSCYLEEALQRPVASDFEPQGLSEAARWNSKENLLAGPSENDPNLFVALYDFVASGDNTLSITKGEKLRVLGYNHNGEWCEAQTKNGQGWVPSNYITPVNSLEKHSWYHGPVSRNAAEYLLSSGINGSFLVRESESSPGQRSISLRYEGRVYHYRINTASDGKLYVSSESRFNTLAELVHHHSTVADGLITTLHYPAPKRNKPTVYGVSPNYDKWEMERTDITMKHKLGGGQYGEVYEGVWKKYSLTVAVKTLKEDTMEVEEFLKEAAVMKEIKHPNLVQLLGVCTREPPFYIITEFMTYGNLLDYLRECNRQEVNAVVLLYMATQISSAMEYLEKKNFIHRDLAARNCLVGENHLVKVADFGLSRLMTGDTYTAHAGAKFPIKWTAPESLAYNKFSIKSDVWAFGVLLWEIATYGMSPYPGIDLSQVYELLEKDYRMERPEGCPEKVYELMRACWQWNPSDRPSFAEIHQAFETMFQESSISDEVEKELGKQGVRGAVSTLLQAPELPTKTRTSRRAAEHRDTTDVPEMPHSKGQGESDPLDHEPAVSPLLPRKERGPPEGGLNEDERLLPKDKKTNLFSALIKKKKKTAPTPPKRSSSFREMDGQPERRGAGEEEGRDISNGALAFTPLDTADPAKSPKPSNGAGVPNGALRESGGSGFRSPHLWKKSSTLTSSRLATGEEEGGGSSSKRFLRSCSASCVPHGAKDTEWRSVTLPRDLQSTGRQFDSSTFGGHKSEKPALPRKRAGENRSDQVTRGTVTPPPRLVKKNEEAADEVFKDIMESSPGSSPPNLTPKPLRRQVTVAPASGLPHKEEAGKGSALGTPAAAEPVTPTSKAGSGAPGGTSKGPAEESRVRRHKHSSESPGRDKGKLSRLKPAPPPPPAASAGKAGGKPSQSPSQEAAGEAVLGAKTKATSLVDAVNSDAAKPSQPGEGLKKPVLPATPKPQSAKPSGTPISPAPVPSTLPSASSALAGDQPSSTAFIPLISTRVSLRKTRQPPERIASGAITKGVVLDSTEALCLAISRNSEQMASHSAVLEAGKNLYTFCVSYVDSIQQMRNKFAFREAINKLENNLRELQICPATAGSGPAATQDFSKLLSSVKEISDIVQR
Bcr/Abl fusion protein, sequence (P11274 whole entry, further chain, the tested form may be a part): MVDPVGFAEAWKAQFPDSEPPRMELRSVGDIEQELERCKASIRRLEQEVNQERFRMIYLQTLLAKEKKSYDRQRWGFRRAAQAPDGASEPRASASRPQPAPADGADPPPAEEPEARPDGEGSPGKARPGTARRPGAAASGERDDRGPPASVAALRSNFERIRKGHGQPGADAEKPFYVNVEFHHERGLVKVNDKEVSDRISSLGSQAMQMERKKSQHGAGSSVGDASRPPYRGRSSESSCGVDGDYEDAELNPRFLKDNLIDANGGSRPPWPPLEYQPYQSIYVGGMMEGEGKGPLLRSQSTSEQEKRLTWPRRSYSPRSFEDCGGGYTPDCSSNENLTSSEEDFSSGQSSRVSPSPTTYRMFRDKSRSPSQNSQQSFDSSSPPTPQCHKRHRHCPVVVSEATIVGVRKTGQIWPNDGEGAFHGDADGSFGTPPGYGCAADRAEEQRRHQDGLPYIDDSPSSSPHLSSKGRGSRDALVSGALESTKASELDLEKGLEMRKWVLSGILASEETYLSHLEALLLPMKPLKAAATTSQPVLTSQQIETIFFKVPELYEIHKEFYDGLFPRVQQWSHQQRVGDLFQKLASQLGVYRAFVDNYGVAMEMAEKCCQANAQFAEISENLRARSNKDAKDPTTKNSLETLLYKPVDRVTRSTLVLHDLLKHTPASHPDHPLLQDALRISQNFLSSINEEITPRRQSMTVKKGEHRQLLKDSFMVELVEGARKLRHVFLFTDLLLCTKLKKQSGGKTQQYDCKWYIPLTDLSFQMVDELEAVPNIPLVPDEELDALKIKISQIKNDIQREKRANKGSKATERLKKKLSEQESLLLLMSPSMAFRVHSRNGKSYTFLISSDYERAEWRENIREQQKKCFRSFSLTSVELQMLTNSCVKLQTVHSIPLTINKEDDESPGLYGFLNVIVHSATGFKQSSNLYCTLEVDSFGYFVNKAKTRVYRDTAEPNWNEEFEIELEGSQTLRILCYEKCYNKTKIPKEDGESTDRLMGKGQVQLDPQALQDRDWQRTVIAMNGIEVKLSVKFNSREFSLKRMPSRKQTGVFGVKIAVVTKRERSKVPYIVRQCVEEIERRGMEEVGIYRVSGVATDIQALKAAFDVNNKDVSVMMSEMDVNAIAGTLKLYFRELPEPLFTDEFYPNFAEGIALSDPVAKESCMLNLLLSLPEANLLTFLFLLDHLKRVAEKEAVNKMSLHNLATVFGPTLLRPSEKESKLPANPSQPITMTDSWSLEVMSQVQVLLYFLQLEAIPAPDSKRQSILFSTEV

Row | SMILES | IC50 [1] | IC50 (Bcr/Abl fusion protein) | IC50 [2] | IC50 [3]
1 | CCc1ccc(C(=O)Nc2cc(CN3CCN(C)CC3)cc(C(F)(F)F)c2)cc1-c1cccc(-c2cnc3ccnn3c2)c1 | 359 nM | > 10000 nM | 197 nM | > 10000 nM
2 | CCc1ccc(C(=O)Nc2ccccc2C(F)(F)F)cc1-c1cccc(-c2cnc3cnccn23)c1 | 4880 nM | > 10000 nM | > 10000 nM | > 10000 nM
3 | CCc1ccc(C(=O)Nc2cccc(C(F)(F)F)c2)cc1-c1cc(C)cc(-c2cnc3cnccn23)c1 | 22.5 nM | > 10000 nM | 1730 nM | > 10000 nM
4 | CCc1ccc(C(=O)Nc2ccc(F)c(C(F)(F)F)c2)cc1-c1cc(C)cc(-c2cnc3cnccn23)c1 | 55.6 nM | > 10000 nM | > 5000 nM | > 10000 nM
5 | CCc1ccc(C(=O)Nc2cc(C(F)(F)F)ccc2F)cc1-c1cc(C)cc(-c2cnc3cnccn23)c1 | 36.5 nM | > 10000 nM | > 5000 nM | > 10000 nM
6 | CCc1ccc(C(=O)Nc2cccc(C(F)(F)F)c2)cc1-c1cc(-c2cnc3cnccn23)ccc1C | 63.7 nM | 1450 nM | 610 nM | > 10000 nM
7 | CCc1ccc(C(=O)Nc2cccc(C(F)(F)F)c2)cc1-c1ccc(C)c(-c2cnc3cnccn23)c1 | 108 nM | > 10000 nM | > 10000 nM | > 10000 nM
8 | CCc1ccc(C(=O)Nc2cccc(C(F)(F)F)c2)cc1-c1cc(-c2cnc3cnccn23)cc(C(C)C)c1 | 66.9 nM | > 10000 nM | 2630 nM | > 10000 nM
9 | CCc1ccc(C(=O)Nc2cccc(C(F)(F)F)c2F)cc1-c1cc(C)cc(-c2cnc3cnccn23)c1 | 73.8 nM | > 10000 nM | > 5000 nM | > 10000 nM
10 | CCc1ccc(C(=O)Nc2cc(CN3CCN(C)CC3)cc(C(F)(F)F)c2)cc1C#Cc1cnc2ccnn2c1 |  |  |  | > 10000 nM
11 | CCc1ccc(C(=O)Nc2ccccc2)cc1-c1cccc(-c2cnc3cnccn23)c1 | 4850 nM | 5120 nM | > 10000 nM | 8990 nM
12 | CCc1ccc(C(=O)Nc2cccc(C(F)(F)F)c2)cc1-c1cc(-c2cnc3cnccn23)cc(C(C)(C)C)c1 | 92 nM | > 10000 nM | > 10000 nM | > 10000 nM
13 | CCc1cc(-c2cc(C(=O)Nc3cccc(C(F)(F)F)c3)ccc2CC)cc(-c2cnc3cnccn23)c1 | 42.3 nM | > 10000 nM | 3230 nM | > 10000 nM

The next compounds have a lower IC50 [3] than those just listed; values first:

Row | IC50 [1] | IC50 (Bcr/Abl fusion protein) | IC50 [2] | IC50 [3] | SMILES
14 | 30.1 nM | 1810 nM | 663 nM | 5980 nM | CCc1ccc(C(=O)Nc2cccc(C(F)(F)F)c2)cc1-c1cccc(-c2cnc3cnccn23)c1C
15 | 9.2 nM | 237 nM | 135 nM | 72.4 nM | Cc1ccc(C(=O)Nc2cccc(C(F)(F)F)c2)cc1-c1cccc(-c2cnc3cnccn23)c1
16 | 30.3 nM | 5340 nM | 1330 nM | 6590 nM | CCc1ccc(C(=O)Nc2cccc(C(F)(F)F)c2)cc1-c1cc(F)cc(-c2cnc3cnccn23)c1
17 | 357 nM | 989 nM | > 10000 nM | 4930 nM | CCc1ccc(C(=O)Nc2cccc(CN3CCN(C)CC3)c2)cc1-c1cccc(-c2cnc3cnccn23)c1
18 | 8.7 to 9.6 nM | 437 nM | 66.1 nM | 620 nM | CCc1ccc(C(=O)Nc2cc(CN3CCN(C)CC3)cc(C(F)(F)F)c2)cc1-c1cccc(-c2cnc3cnccn23)c1
19 | 15.6 nM | 5640 nM | 947 nM | 3720 nM | CCc1ccc(C(=O)Nc2cccc(C(F)(F)F)c2)cc1-c1cc(C#N)cc(-c2cnc3cnccn23)c1
20 | 1300 nM | 4990 nM | > 10000 nM | 3980 nM | CCc1ccc(C(=O)Nc2ccc(C(F)(F)F)cc2)cc1-c1cccc(-c2cnc3cnccn23)c1
21 | 10.4 nM | 2220 nM | 725 nM | 2920 nM | CCc1ccc(C(=O)Nc2cccc(C(F)(F)F)c2)cc1-c1cccc(-c2cnc3cnccn23)c1
22 | 21.3 nM | > 10000 nM | 1080 nM | 8410 nM | CCc1ccc(C(=O)Nc2cccc(C(F)(F)F)c2)cc1-c1cc(Cl)cc(-c2cnc3cnccn23)c1
23 | 16.5 nM | 3700 nM | 1020 nM | 4990 nM | CCc1ccc(C(=O)Nc2cccc(C(F)(F)F)c2)cc1-c1cc(OC)cc(-c2cnc3cnccn23)c1
24 | 1260 nM | > 10000 nM | > 10000 nM | 1690 nM | CC(C)c1ccc(C(=O)Nc2cccc(C(F)(F)F)c2)cc1-c1cccc(-c2cnc3cnccn23)c1
